Measured values: paper PMC10213863 (Cell Reports Medicine, 2023)

Experiments:
[1] = tested on: human PBMCs, monocytes, neutrophils, human blood; assay: Cell viability in profiling assays; format: cell-based; settings: human primary cells; concentrations of up to 10 μM
Outline: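 Toxicity counter-screens were run within each primary-cell assay across the test-compound dose range. PBMCs, isolated monocytes and neutrophils were read by CellTiter-Glo. Diluted whole blood was read by ATPlite luminescence.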

TLR7 [2] = biological target: T1, TLR7 (Homo sapiens, UniProt Q9NYK1); assay: Human PBMC assay, ssRNA-induced IFN-α; format: cell-based; settings: human PBMCs, mean ± SEM (n)
T1 sequence (Q9NYK1 27-1049): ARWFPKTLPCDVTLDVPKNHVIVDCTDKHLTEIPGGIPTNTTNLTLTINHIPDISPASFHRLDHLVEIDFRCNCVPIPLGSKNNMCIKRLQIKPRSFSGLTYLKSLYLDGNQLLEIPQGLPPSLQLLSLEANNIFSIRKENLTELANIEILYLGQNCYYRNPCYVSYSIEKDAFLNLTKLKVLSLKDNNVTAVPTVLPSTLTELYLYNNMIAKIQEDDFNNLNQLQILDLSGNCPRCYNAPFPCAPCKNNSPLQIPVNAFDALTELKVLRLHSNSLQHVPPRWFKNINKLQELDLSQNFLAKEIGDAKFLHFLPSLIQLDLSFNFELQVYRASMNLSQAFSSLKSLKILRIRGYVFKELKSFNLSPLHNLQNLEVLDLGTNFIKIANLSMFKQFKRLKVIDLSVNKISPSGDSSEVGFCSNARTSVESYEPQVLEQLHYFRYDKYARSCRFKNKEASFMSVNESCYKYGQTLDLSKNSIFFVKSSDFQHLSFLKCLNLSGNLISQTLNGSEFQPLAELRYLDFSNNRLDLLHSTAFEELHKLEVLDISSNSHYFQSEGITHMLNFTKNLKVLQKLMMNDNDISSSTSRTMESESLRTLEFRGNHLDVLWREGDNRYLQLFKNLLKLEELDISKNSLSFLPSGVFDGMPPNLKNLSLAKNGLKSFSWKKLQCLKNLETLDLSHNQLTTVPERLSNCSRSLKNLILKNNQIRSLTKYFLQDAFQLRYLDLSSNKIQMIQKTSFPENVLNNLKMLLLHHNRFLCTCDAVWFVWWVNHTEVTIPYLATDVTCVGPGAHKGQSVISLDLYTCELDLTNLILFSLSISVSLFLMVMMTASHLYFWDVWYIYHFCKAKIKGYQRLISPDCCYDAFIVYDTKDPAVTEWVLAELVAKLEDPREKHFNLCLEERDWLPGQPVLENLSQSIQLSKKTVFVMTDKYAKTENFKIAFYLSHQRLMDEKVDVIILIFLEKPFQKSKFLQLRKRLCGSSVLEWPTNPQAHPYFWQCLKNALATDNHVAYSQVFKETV
Outline: (§1)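 Human PBMCs were pre-incubated 30 min with test compound, then stimulated with the respective TLR or IL-1R agonist at doses from earlier work. Cytokines in supernatants were quantified by immunoassay. Viability across the dose range was checked by CellTiter-Glo.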

TLR5 = TLR5 (Homo sapiens, UniProt O60602); assay: Human PBMC cytokine secretion, TLR5 agonist; format: cell-based; settings: human PBMCs; up to 10 μM; n = 5 donors, data not shown
Outline: as §1

IL-1 receptor (IL-1R) = IL-1 receptor (IL-1R) (Homo sapiens, UniProt P14778); assay: Human PBMC cytokine secretion, IL-1 receptor agonist; format: cell-based; settings: human PBMCs; up to 10 μM; n = 5 donors, data not shown
Outline: as §1

TLR7 [3] = biological target: T2, TLR7 (Mus musculus, UniProt P58681); format: in vivo; settings: mice; single oral dose 5 mg/kg
T2 sequence (P58681 27-1050): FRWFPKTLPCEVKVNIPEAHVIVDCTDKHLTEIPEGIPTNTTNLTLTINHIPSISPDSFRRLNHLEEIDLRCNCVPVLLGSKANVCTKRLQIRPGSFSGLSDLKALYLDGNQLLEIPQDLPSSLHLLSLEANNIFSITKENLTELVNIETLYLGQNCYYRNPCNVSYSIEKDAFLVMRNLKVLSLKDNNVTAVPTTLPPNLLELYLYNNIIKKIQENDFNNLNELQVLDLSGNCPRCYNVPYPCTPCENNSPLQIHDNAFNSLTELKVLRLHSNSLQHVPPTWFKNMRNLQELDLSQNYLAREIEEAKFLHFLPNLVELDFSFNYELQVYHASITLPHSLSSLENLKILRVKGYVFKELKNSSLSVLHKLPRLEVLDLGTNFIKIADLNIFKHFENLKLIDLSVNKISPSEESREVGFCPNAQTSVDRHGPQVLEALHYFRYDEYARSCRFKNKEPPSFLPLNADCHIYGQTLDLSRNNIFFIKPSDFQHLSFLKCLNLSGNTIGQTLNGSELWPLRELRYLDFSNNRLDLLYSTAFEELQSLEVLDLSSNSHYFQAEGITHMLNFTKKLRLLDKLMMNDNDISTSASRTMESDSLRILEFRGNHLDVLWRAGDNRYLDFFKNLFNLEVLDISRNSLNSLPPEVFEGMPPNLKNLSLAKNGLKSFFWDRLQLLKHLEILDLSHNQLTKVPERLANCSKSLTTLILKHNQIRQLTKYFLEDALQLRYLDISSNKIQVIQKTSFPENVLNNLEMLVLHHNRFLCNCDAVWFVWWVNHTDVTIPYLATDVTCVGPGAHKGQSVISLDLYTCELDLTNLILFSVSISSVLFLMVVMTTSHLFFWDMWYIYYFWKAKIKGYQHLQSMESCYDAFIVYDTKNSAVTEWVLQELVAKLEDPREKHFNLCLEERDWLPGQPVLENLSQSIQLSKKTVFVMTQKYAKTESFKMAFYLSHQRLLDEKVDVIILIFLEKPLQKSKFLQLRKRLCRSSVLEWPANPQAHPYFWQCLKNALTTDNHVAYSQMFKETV

Sequence of IL-1 receptor (IL-1R) (P14778 18-569): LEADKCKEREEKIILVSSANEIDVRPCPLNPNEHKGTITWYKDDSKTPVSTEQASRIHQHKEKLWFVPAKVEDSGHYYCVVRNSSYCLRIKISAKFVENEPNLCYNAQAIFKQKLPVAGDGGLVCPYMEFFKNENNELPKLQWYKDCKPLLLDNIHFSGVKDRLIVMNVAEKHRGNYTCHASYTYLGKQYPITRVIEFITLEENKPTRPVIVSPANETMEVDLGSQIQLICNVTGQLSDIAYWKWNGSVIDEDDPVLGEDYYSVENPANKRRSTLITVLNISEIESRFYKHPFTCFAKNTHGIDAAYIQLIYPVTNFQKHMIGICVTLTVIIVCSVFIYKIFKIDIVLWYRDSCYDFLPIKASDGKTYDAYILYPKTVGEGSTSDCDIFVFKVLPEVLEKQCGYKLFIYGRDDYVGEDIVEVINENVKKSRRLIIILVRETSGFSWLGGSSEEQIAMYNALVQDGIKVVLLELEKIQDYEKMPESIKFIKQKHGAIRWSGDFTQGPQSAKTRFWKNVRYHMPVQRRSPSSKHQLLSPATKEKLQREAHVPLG
Sequence of TLR5 (O60602 21-858): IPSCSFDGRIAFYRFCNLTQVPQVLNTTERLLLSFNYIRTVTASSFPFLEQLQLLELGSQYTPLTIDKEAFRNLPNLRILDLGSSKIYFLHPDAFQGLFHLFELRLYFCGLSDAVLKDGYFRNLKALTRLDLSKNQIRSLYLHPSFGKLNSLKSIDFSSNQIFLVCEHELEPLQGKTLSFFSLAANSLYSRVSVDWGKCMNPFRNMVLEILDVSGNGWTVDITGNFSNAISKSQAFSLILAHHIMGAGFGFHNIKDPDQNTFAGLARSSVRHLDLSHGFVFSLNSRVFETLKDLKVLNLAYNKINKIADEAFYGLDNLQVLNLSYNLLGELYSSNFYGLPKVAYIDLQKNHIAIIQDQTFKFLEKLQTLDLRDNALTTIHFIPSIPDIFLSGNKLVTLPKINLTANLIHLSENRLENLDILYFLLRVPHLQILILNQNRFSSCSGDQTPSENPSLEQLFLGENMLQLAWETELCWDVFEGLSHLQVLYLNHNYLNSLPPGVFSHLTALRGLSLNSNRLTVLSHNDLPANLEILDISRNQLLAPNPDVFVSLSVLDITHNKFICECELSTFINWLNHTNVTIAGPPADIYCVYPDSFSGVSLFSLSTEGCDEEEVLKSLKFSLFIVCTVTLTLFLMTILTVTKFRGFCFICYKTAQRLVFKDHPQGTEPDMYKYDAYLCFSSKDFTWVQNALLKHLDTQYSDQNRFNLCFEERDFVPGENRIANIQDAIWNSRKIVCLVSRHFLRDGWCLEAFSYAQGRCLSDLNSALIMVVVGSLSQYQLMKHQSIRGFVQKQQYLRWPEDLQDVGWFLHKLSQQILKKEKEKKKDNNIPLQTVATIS

Question: Which cell toxicity [1] does the source give for `Cc1cc(N2CCc3c(c(C)nn3CC34CCC(NC(=O)[C@@H]5COCCN5)(CC3)CC4)C2)c2cnn(C)c2n1` [MHV370, (S)-N-(4-((5-(1,6-dimethyl-1H-pyrazolo[3,4-b]pyridin-4-yl)-3-methyl-4,5,6,7-tetrahydro-1H-pyrazolo[4,3-c]pyridin-1-yl)methyl)bicyclo[2.2.2]octan-1-yl)morpholine-3-carboxamide] here?
Answer: The cell toxicity was “did not lead to cell toxicity”.

Question: What about the IC50 (TLR7 [2]) of the same compound?
Answer: The IC50 was 4.1 ± 0.4 nM.

Question: What about the “interference with cytokine secretion, TLR5 agonist” value (TLR5) of the same compound?
Answer: The value was “did not significantly interfere”.

Question: What about the “interference with cytokine secretion, IL-1R agonist” value (IL-1 receptor (IL-1R)) of the same compound?
Answer: The value was “did not significantly interfere”.

Question: What about the “CD69 expression on B cells, ex vivo R848 stimulation of blood” value (TLR7 [3]) of the same compound?
Answer: Its value is “marked inhibition of CD69 expression over a period of 8 h”.
